{
  "source": "ChEMBL document CHEMBL1126924",
  "about": "“R2 C-terminal peptide inhibition of mammalian and yeast ribonucleotide reductase” (J Med Chem, 1993)",
  "key": {"[1]": {"target": "T1, Ribonucleoside-diphosphate reductase large subunit (Mus musculus, UniProt P07742)", "T1 sequence (P07742 whole entry)": "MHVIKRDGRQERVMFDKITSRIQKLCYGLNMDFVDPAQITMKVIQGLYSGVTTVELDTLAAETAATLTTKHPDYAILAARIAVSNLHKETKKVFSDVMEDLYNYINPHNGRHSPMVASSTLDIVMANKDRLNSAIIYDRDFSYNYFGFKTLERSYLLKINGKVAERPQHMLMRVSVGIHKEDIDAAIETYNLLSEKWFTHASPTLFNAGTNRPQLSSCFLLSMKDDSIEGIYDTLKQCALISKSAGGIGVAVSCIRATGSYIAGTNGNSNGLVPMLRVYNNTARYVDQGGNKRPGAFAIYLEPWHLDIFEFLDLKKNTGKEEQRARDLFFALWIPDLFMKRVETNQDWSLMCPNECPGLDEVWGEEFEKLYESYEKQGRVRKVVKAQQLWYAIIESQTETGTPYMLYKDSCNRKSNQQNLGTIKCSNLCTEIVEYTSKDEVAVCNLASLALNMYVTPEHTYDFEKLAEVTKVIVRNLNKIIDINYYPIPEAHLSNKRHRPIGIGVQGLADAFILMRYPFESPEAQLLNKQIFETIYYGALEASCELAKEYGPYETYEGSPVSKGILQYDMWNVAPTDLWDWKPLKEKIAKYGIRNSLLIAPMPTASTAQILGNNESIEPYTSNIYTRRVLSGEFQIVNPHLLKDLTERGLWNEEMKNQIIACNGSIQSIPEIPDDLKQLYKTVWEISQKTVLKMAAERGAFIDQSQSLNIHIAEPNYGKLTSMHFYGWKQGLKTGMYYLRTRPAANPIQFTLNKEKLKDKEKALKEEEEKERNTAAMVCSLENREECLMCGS", "test": "Inhibitory activity of compound against mammalian ribonucleotide reductase; Range is 9-15", "summary_of_the_method": "(§1)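 Calf thymus R1 (1 μg) with cloned mouse R2 (2 μg) expressed in E. coli from pET-M2. CDP reduction was run at 35 °C with DTT as reductant. [³H]dCDP was separated on aminophenylboronate and counted by scintillation.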"}, "[2]": {"target": "T1, Ribonucleoside-diphosphate reductase large subunit", "test": "Inhibitory activity of compound against mammalian ribonucleotide reductase; Range is 364-460", "summary_of_the_method": "as §1"}, "[3]": {"target": "T1, Ribonucleoside-diphosphate reductase large subunit", "test": "Inhibitory activity of compound against mammalian ribonucleotide reductase; Range is 48-58", "summary_of_the_method": "as §1"}, "[4]": {"target": "T1, Ribonucleoside-diphosphate reductase large subunit", "test": "Inhibitory activity of compound against mammalian ribonucleotide reductase; Range is 35-40", "summary_of_the_method": "as §1"}, "[5]": {"target": "Ribonucleoside-diphosphate reductase RR1 (Homo sapiens) (UniProt P23921+Q7LG56+P31350)", "test": "Relative inhibitory potency against mammalian ribonucleotide reductase", "assay_type": "protein-complex assay"}, "[6]": {"target": "T1, Ribonucleoside-diphosphate reductase large subunit", "test": "Inhibitory activity of compound against mammalian ribonucleotide reductase; Range is 8-20", "summary_of_the_method": "as §1"}, "[7]": {"target": "T1, Ribonucleoside-diphosphate reductase large subunit", "test": "Inhibitory activity of compound against mammalian ribonucleotide reductase; Range is 40-42", "summary_of_the_method": "as §1"}, "[8]": {"target": "T1, Ribonucleoside-diphosphate reductase large subunit", "test": "Inhibitory activity of compound against mammalian ribonucleotide reductase; Range is 32-38", "summary_of_the_method": "as §1"}, "[9]": {"target": "T1, Ribonucleoside-diphosphate reductase large subunit", "test": "Inhibitory activity of compound against mammalian ribonucleotide reductase; Range is 29-30", "summary_of_the_method": "as §1"}, "[10]": {"target": "T1, Ribonucleoside-diphosphate reductase large subunit", "test": "Inhibitory activity of compound against mammalian ribonucleotide reductase; Range is 450-620", "summary_of_the_method": "as §1"}, "[11]": {"target": "T1, Ribonucleoside-diphosphate reductase large subunit", "test": "Inhibitory activity of compound against mammalian ribonucleotide reductase; Range is 286-336", "summary_of_the_method": "as §1"}, "[12]": {"target": "T1, Ribonucleoside-diphosphate reductase large subunit", "test": "Inhibitory activity of compound against mammalian ribonucleotide reductase; Range is 110-230", "summary_of_the_method": "as §1"}, "[13]": {"target": "T1, Ribonucleoside-diphosphate reductase large subunit", "test": "Inhibitory activity of compound against mammalian ribonucleotide reductase; Range is 25-29", "summary_of_the_method": "as §1"}, "[14]": {"target": "T1, Ribonucleoside-diphosphate reductase large subunit", "test": "Inhibitory activity of compound against mammalian ribonucleotide reductase; Range is 34-35", "summary_of_the_method": "as §1"}},
  "data": [
    {"compound": "CC(=O)N[C@@H](CC(N)=O)C(=O)N[C@@H](CO)C(=O)N[C@@H](Cc1ccccc1)C(=O)N[C@H](C(=O)N[C@@H](CC(C)C)C(=O)N[C@@H](CC(=O)O)C(=O)N[C@@H](C)C(=O)N[C@@H](CC(=O)O)C(=O)N[C@@H](Cc1ccccc1)C(=O)O)[C@@H](C)O", "values": [
      {"measurement": "IC50", "setting": "[1]", "result": 9, "unit": "µM"}
    ]},
    {"compound": "CC(=O)N[C@@H](Cc1ccccc1)C(=O)N[C@H](C(=O)N[C@@H](CC(C)C)C(=O)N[C@@H](CC(=O)O)C(=O)N[C@@H](Cc1ccccc1)C(=O)O)[C@@H](C)O", "values": [
      {"measurement": "IC50", "setting": "[2]", "result": 364, "unit": "µM"}
    ]},
    {"compound": "CC(=O)N[C@@H](Cc1ccccc1)C(=O)N[C@H](C(=O)N[C@@H](Cc1ccccc1)C(=O)N[C@@H](CC(=O)O)C(=O)N[C@@H](C)C(=O)N[C@@H](CC(=O)O)C(=O)N[C@@H](Cc1ccccc1)C(=O)O)[C@@H](C)O", "values": [
      {"measurement": "IC50", "setting": "[3]", "result": 48, "unit": "µM"}
    ]},
    {"compound": "Ac-FALDADF-OH", "values": [
      {"measurement": "IC50", "setting": "[4]", "result": 35, "unit": "µM"},
      {"measurement": "RI", "setting": "[5]", "result": 24, "unit": "%"}
    ]},
    {"compound": "CC(=O)N[C@@H](CO)C(=O)N[C@@H](Cc1ccccc1)C(=O)N[C@H](C(=O)N[C@@H](CC(C)C)C(=O)N[C@@H](CC(=O)O)C(=O)N[C@@H](C)C(=O)N[C@@H](CC(=O)O)C(=O)N[C@@H](Cc1ccccc1)C(=O)O)[C@@H](C)O", "values": [
      {"measurement": "IC50", "setting": "[6]", "result": 8, "unit": "µM"}
    ]},
    {"compound": "Ac-FSLDADF-OH", "values": [
      {"measurement": "IC50", "setting": "[7]", "result": 40, "unit": "µM"},
      {"measurement": "RI", "setting": "[5]", "result": 25, "unit": "%"}
    ]},
    {"compound": "CC(=O)N[C@@H](Cc1ccccc1)C(=O)N[C@H](C(=O)N[C@@H](CC(C)C)C(=O)N[C@@H](CC(=O)O)C(=O)N[C@@H](C)C(=O)N[C@@H](CC(N)=O)C(=O)N[C@@H](Cc1ccccc1)C(=O)O)[C@@H](C)O", "values": [
      {"measurement": "IC50", "setting": "[8]", "result": 32, "unit": "µM"}
    ]},
    {"compound": "CC(=O)N[C@@H](Cc1ccccc1)C(=O)N[C@H](C(=O)N[C@@H](CC(C)C)C(=O)N[C@@H](CC(=O)O)C(=O)N[C@@H](C)C(=O)N[C@@H](CC(C)C)C(=O)N[C@@H](Cc1ccccc1)C(=O)O)[C@@H](C)O", "values": [
      {"measurement": "IC50", "setting": "[9]", "result": 29, "unit": "µM"}
    ]},
    {"compound": "CC(=O)N[C@@H](Cc1ccccc1)C(=O)N[C@H](C(=O)N[C@@H](CC(C)C)C(=O)N[C@@H](CC(=O)O)C(=O)N[C@@H](C)C(=O)N[C@@H](CCC(=O)O)C(=O)N[C@@H](Cc1ccccc1)C(=O)O)[C@@H](C)O", "values": [
      {"measurement": "IC50", "setting": "[10]", "result": 450, "unit": "µM"}
    ]},
    {"compound": "CC(=O)N[C@@H](Cc1ccccc1)C(=O)N[C@H](C(=O)N[C@@H](CC(C)C)C(=O)N[C@@H](C)C(=O)N[C@@H](C)C(=O)N[C@@H](CC(=O)O)C(=O)N[C@@H](Cc1ccccc1)C(=O)O)[C@@H](C)O", "values": [
      {"measurement": "IC50", "setting": "[11]", "result": 286, "unit": "µM"}
    ]},
    {"compound": "CC(=O)N[C@@H](Cc1ccccc1)C(=O)N[C@H](C(=O)N[C@@H](CC(C)C)C(=O)N[C@@H](CC(=O)O)C(=O)NCC(=O)N[C@@H](CC(=O)O)C(=O)N[C@@H](Cc1ccccc1)C(=O)O)[C@@H](C)O", "values": [
      {"measurement": "IC50", "setting": "[12]", "result": 110, "unit": "µM"}
    ]},
    {"compound": "CC(=O)N[C@@H](Cc1ccccc1)C(=O)N[C@H](C(=O)N[C@@H](CC(C)C)C(=O)N[C@@H](CC(N)=O)C(=O)N[C@@H](C)C(=O)N[C@@H](CC(=O)O)C(=O)N[C@@H](Cc1ccccc1)C(=O)O)[C@@H](C)O", "values": [
      {"measurement": "IC50", "setting": "[13]", "result": 25, "unit": "µM"}
    ]},
    {"compound": "CC(=O)N[C@@H](Cc1ccccc1)C(=O)N[C@H](C(=O)N[C@@H](CC(C)C)C(=O)N[C@@H](CC(=O)O)C(=O)N[C@@H](C)C(=O)N[C@@H](C)C(=O)N[C@@H](Cc1ccccc1)C(=O)O)[C@@H](C)O", "values": [
      {"measurement": "IC50", "setting": "[14]", "result": 34, "unit": "µM"}
    ]}
  ]
}
